Sampled rows, rich in hits. Any-hit rate of the full collection: about 2.5%.
NTR1 ag: agonists of human neurotensin receptor NTR1; AID 493036; NTR1-U2OS beta-arrestin-GFP spot imaging, agonist mode; P30989; 0.17% of 330,000 active; activation, % at 20 µM;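 active = activation at or above 40% of the spot to cytoplasm intensity ratio, with at least 20 cells analyzed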;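 note: 0% = DMSO without peptide and 100% = 100 nM NTR1 peptide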
MC4R antag cAMP: human MC4R antagonism in cAMP assay | MC4R-expressing cells, MTII-stimulated cAMP, LANCE TR-FRET | inhibition, % at 6.5 µM | 0.48% of 360,000 active | AID 540295;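 active = inhibition above its plate's cutoff, the mean of tested wells on that plate plus 3 SD, cut at about 29% in these data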;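 note: 0% = Melanotan II alone and 100% = Melanotan II plus saturating MCL0020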
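Material – human MC4R-expressing U2OS cells · Repeats – no replicates · Detection – TR-FRET with Eu-cAMP and labeled anti-cAMP, 671 nm · Times – compound 30 min, challenge 1 h, detection 1 h · Compound – single nominal compound dose of 6.5 µM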
Rev-erbA mod: Rev-erb alpha (human) modulation. Rev-erbα–FITC-DNA binding, fluorescence polarization, 90 min. activity, % at 10 µM. 0.79% of 370,000 active;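 active = activity above about 14%, limit read from the data; passing the limit was not always enough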;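 note: 0% = DMSO wells with 35 nM protein and 100% = DMSO wells with 750 nM protein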
Target sequence (P20393 whole entry, looked up): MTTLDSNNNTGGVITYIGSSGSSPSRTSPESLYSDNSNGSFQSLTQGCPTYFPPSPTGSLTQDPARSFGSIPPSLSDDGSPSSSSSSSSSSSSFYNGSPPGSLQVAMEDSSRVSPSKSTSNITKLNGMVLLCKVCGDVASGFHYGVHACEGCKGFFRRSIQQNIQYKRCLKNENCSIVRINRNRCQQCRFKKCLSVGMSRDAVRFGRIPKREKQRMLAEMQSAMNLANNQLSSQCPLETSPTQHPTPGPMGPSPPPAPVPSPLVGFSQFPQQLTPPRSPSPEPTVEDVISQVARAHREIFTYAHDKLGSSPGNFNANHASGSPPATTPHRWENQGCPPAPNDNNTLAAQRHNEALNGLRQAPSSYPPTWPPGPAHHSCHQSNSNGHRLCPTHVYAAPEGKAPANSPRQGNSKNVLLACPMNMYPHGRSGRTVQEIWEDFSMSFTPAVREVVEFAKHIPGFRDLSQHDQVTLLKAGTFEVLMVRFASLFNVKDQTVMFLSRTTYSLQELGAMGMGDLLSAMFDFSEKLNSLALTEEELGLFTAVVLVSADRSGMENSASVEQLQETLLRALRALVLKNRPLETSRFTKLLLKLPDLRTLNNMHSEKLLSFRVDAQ
MC4R barr agon: activates human MC4R beta-arrestin recruitment | P32245 | U2OS MC4R beta-arrestin complementation, luminescence; percent of melanotan II response, DMSO zero | activation, % at 8.9 µM | AID 540308 | 0.98% of 360,000 active;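 active = activation above a per-plate cutoff, the mean activation of sample wells on that plate plus 3 SD, cut at about 8% in these data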
PG9 binder: binds the HIV-1 gp120 antibody PG9; inhibition, % at 6.7 µM; AID 624416; 0.43% of 360,000 active; TR-FRET gp120-PG9 antibody binding; in the data active = inhibition above about 8.5%
Rev-erbA confirm: Rev-erb alpha (human) modulation, hit confirmation | activation, % at 25 µM | AID 1259319 | shares compounds with Rev-erbA mod | Rev-erb alpha FITC-DNA binding, fluorescence polarization, 90 min | 61% of 3,000 active;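 active = activation at or above a set limit, or at least 3 SD above the negative control mean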;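 note: 0% = 35 nM protein with DMSO and 100% = 750 nM protein high control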
RORg counter: affects RORgamma DNA binding in a Rev-erb alpha counter-screen. shares compounds with Rev-erbA mod. purified RORgamma protein-FITC-DNA binding, fluorescence polarization. IC50, µM. 8% of 910 active. AID 1259320;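 active = Compounds whose fitted half-maximal concentration for disrupting protein-DNA binding is below 10 micromolar; the record names Rev-erb in its text, so the target is in doubt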
Starred values were filed as active, the others as inactive; i = inactive; x = no result shown; + = active, no number.

SMILES | NTR1 ag | MC4R antag cAMP | Rev-erbA mod | MC4R barr agon | PG9 binder | Rev-erbA confirm | others
CCCCn1c(-c2ccc(F)c(F)c2)nc2cc3[nH]c(=O)c(C(C)C)nc3cc21 | 13.2 | 4.2 | 17.8* | 2.5 | -1.8 | 13.8
CCOC(=O)c1sc(NC(=O)c2ccccc2OC)nc1C | -0.9 | 8.3 | 40.5* | 5.4 | -0.7 | 23.2*
CC1=NN(c2ccccc2)C(=O)/C1=C/C=C/C=C/N(C)C | -0.1 | -37.6 | 51.5* | -6.3 | -29.6 | 52.6*
CC(=O)Nc1cc(-c2ccc(CO)cc2)cn2c(-c3ccc(F)cc3)cnc12 | x | 8.0 | -3.8 | -1.9 | -2.9 | x
CCOc1ccccc1NC(=O)CSc1ncnc2c1oc1ccccc12 | 9.7 | -3.4 | + | -1.5 | -1.9 | +
COc1ccc2noc3c2c1C(=O)c1ccccc1-3 | -1.8 | -15.0 | 21.5* | -1.6 | -7.0 | 1.5
COc1ccc(OC)c(S(=O)(=O)N2CCCCC2C(=O)N2CCCN(C)CC2)c1 (stereo not drawn) | x | x | 0.1 | x | x | x
CCCCNC(=O)c1cccnc1SCC(=O)Nc1ccccc1OC | 0.3 | 1.6 | 1.0 | -1.7 | 0.3 | x
COCc1[nH]nc2c1C(c1ccccc1)NC2=O (stereo not drawn) | x | x | 4.6 | x | -0.1 | x
C#CCCCN([C@H](C(=O)OC)C(C)C)S(=O)(=O)c1ccccc1Br | x | x | -7.7 | x | x | x
CC1(C)CC(=O)C=C(C#CC2CC2)C1 | x | x | 0.1 | x | -0.8 | x
C#CCCCN([C@H](C(=O)OC)C(C)C)S(=O)(=O)c1ccc(F)cc1Br | x | x | 0.3 | x | x | x
CCCCN1CN2Cc3ccccc3C2CS1(=O)=O (stereo not drawn) | x | x | 2.0 | x | x | x
COCCn1c(=NC(=O)c2ccc(S(=O)(=O)N3CCc4ccccc4C3)cc2)sc2cc(OC)ccc21 | -1.0 | -3.0 | 53.9* | -1.1 | -0.3 | 18.9*
O=C(CSc1ccccn1)N1CCN(c2ccccc2)CC1 | -1.0 | 0.3 | -0.5 | 1.9 | x | x
CCc1nc(SCC(=O)NCCc2ccccc2)c2oc3ccccc3c2n1 | -1.8 | 2.8 | 62.2* | 0.5 | -2.6 | 69.4* | RORg counter=>40
Cc1cc2cc(CN(Cc3ccco3)C(=O)C3CCCCC3)c(=O)[nH]c2cc1C | 3.2 | 13.2 | 43.1* | 0.1 | 0.7 | 43.8*
Cc1ccc(NC(=S)/N=C(\N)Nc2nc(C)c3cc(C)c(C)cc3n2)cc1C | 1.0 | 4.5 | 27.1* | 0.8 | -1.8 | -1.0
O=C(N[C@H](C(=O)N1CCC[C@H]1C(=O)NCc1ccccc1)c1ccccc1)C1CCCC1 | x | x | -3.4 | x | 0.3 | x
Cc1ccc(OCCC(=O)Nc2ccccc2C(=O)NC2CC2)cc1 | 0.9 | 9.4 | 5.7 | 3.9 | 2.7 | x
COc1ccc2cc(C3CC(c4cccs4)=NN3C(C)=O)c(Cl)nc2c1 (stereo not drawn) | 6.8 | 6.0 | 40.9* | -2.0 | 0.7 | 32.3* | RORg counter=>40
Cc1cc(C)c2c(=O)[nH]c(SCC(=O)c3ccc(F)c(C)c3)nc2n1 | x | -1.5 | 35.4* | 0.2 | 2.5 | 24.2*
Cc1cc(=O)n2c(sc3ccccc32)c1C#N | 1.5 | -1.7 | 38.8* | -1.4 | -2.8 | 20.7*
CCCCN1C[C@@H](COCc2ccccc2)Oc2cccc(F)c2S1(=O)=O | x | x | 17.3* | x | x | 0.5
COc1ccc(C(=O)CSc2nnc(-c3cccnc3)n2-c2ccc(C)cc2)cc1 | x | x | -0.3 | x | x | x
SMILES | NTR1 ag | MC4R antag cAMP | Rev-erbA mod | MC4R barr agon | PG9 binder | Rev-erbA confirm | others
C[C@H]1COc2cc(Br)ccc2S(=O)(=O)N1Cc1cn(Cc2ccc(Br)cc2)nn1 | x | x | 11.8 | x | x | x
CCN(CC)S(=O)(=O)c1ccc(Cl)c(NC(=O)COc2ccc3c(C)cc(=O)oc3c2)c1 | 2.5 | -1.6 | 3.0 | -0.6 | -0.4 | x
COC(=O)C1CN(CCO)CCS(=O)(=O)N1Cc1cccc(Cl)c1 (stereo not drawn) | x | x | -0.9 | x | x | x
O=C(c1cccs1)N1C(=O)c2cccc3cccc1c23 | -0.2 | 9.1 | 51.0* | 1.8 | -1.1 | 42.5* | RORg counter=>40
CCCCOc1ccc(C(=O)n2ccc3ccc(-c4ccc5ccn(Cc6ccccc6)c5c4)cc32)cc1 | x | x | 39.6* | x | x | 44.6* | RORg counter=>40
Cc1cc2c(nc1C)CCCN2S(=O)(=O)c1ccc(C(F)(F)F)cc1 | x | x | 1.4 | x | 1.0 | x
COc1ccc(-c2cc(C(=O)NN=Cc3ccccc3F)[nH]n2)cc1 | x | x | -7.9 | x | x | x
C#CCOCCOCCOCCNc1nc(N2CCN(C(=O)CCCCCCCCCCNC(=O)[C@@H](CCSC)n3cc(CCO)nn3)CC2)nc(N2CCN(C(=O)CCCCCCCCCCNC(=O)[C@H]([C@@H](C)CC)n3cc(CCCCCN)nn3)CC2)n1 | 23.2 | x | x | x | x | x
COc1cccc(-c2c(C#N)c(SC)nc3cc(C)nn23)c1 | 4.6 | 10.8 | 38.9* | 2.0 | 0.2 | 17.8
O=c1oc2ccccc2n1CSc1nc2ccccc2s1 | 2.2 | 5.3 | 18.0* | -0.2 | -0.5 | 19.7*
CSc1nc(NCc2ccco2)c2ccccc2n1 | -4.2 | -12.6 | -5.4 | -0.3 | -1.1 | x
CCOc1ccc(CCNC(=O)Cn2ncn3nc(-c4ccc(OC)cc4)cc3c2=O)cc1OCC | 0.7 | 3.2 | 22.6* | 0.2 | 1.7 | -2.0
O=C(O)COCC(=O)N1CCN(c2cc(C(F)(F)F)nc3ccccc23)CC1 | -1.5 | 1.3 | 3.3 | -1.2 | -2.7 | x
CCOC(=O)c1ccc(CNC(=O)CSc2nc(NC(=O)c3ccccc3)c3c(C)c(C)oc3n2)cc1 | 8.5 | 14.6 | 27.2* | 0.6 | 1.3 | 36.6* | RORg counter=>40
O=C(Nc1ccccc1Cl)C1CCCN(S(=O)(=O)c2cccc3cccnc23)C1 (stereo not drawn) | 0.3 | 1.8 | -0.5 | 1.4 | -0.6 | x
CCN(CC)C(=O)CC[C@@H]1CC[C@]2(CCCN(Cc3cccc4ccccc34)C2)O1 | x | x | -0.3 | x | x | x
Cc1cc(C)c(NC(=O)CSc2nc3ncc(Cl)cc3[nH]2)c(C)c1 | 2.2 | -1.5 | 11.2 | 1.9 | 3.0 | x
O=C(NC(=S)NCc1ccccc1)c1cccc([N+](=O)[O-])c1 | 1.2 | 8.0 | -7.1 | -1.0 | 0.3 | x
COc1ccc(F)cc1-c1cc(C(=O)NCc2ccc(C(F)(F)F)cc2)[nH]n1 | x | 2.4 | 8.8 | 4.4 | -0.1 | x
COC(=O)c1cc2c(c3c4ccccc4n(S(=O)(=O)c4ccc(OC)cc4)c13)C(=O)N(Cc1ccc(N(C)C)cc1)C2 | x | x | 2.5 | x | 1.2 | x
C=CCN1C(C(=O)OC)CN(Cc2cn(CCC3OCCO3)nn2)CCS1(=O)=O (stereo not drawn) | x | x | 0.2 | x | x | x
CN(C)[C@@H]1CCN(c2ccc3c(c2)OCCCN(C2CC2)S3(=O)=O)C1 | x | x | 0.9 | x | x | x
COc1ccc(N/C=C2\C(=O)c3c(sc(C)c3C)N(C)S2(=O)=O)cc1 | 1.8 | 9.8 | 77.9* | -1.8 | -1.3 | 4.8
O=C(Nc1ccc(Cl)cc1)Nc1nnc(CSCc2ccccc2Cl)s1 | 3.3 | 3.2 | -3.1 | -2.2 | -1.8 | x
Cc1nc(N2CCN(c3ccccn3)CC2)c2c(C)c(C(=O)N3CCN(c4cccc(Cl)c4)CC3)sc2n1 | 1.5 | 2.8 | 73.0* | -0.1 | 2.6 | 50.3* | RORg counter=>40

From PubChem
